# Entries after “also recorded” stand apart in the source; their conditions may differ.
# Columns and labels:
# [1] = target: T1, GS activity in HEK293-PTG cell lysates (Homo sapiens, UniProt P13807); test: GS activity in HEK293-PTG cell lysates, 14C-glucose incorporation; format: biochemical; conditions: 100 μM compound; 0.15 mg/mL lysate; 0.2 mM UDPG, 1 mM G6P
# T1 sequence (P13807 1-737): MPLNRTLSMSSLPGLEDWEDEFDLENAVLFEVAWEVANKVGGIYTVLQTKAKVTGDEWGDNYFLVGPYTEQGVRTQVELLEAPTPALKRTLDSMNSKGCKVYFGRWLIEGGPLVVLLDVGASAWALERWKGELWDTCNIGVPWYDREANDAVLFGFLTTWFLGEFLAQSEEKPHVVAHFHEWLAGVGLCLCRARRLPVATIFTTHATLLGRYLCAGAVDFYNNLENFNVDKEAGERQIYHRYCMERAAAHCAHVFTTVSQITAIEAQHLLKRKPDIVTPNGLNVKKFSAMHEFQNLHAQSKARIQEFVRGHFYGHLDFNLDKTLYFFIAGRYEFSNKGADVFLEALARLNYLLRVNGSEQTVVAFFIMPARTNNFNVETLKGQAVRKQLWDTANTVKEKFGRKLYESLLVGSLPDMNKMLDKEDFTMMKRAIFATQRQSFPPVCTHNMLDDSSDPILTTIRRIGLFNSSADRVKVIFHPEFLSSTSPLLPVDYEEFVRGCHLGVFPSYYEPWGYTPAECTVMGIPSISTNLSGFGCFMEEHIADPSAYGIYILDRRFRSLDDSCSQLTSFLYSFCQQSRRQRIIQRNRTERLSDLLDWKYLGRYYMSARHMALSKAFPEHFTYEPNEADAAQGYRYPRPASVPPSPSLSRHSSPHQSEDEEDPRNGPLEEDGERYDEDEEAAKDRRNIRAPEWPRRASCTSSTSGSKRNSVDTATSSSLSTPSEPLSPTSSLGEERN
# How it was run: (§1)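 HEK293 cells stably transfected with mouse PTG (hygromycin-selected mixed clones) were grown to confluence. Cells were lysed in EDTA/EGTA/NaF buffer with protease inhibitors, vanadate and Triton, freeze-scraped, sonicated, and the lysate diluted 10-fold. Assay: 50 mM Tris-HCl pH 7.8, 6.7 mg/ml glycogen, 0.2 mM UDPG, 1 mM G6P, 2% DMSO, test compound 100 µM. Read-out: 14C-glucose incorporation as % of DMSO control.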
# [2] = target: T2, GS activity in Rat-1 cell lysates (Rattus norvegicus, UniProt A2RRU1); test: GS activity in Rat-1 cell lysates, 14C-glucose incorporation; format: biochemical; conditions: 100 μM compound; 0.75 mg/mL lysate; 0.2 mM UDPG, 1 mM G6P
# T2 sequence (A2RRU1 1-738): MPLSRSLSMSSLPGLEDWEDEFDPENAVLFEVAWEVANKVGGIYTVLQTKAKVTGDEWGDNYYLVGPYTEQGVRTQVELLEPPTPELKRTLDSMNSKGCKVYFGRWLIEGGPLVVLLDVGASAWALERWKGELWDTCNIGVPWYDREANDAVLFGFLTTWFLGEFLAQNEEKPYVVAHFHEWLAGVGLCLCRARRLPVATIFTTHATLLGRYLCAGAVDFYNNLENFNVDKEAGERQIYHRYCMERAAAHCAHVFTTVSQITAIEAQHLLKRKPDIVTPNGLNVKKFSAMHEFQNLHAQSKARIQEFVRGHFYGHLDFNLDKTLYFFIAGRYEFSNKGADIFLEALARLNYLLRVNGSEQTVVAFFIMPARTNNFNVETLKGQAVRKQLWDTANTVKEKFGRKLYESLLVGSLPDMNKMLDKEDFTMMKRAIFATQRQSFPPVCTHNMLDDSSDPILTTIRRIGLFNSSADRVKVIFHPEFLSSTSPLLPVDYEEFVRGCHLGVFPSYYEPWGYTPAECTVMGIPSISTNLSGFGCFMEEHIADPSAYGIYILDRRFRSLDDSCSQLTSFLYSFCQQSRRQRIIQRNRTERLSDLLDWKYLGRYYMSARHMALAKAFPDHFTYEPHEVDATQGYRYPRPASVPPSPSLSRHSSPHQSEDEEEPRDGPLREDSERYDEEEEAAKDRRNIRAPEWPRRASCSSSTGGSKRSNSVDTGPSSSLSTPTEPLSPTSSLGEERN
# How it was run: as §1, with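 “Rat-1 fibroblasts” for “HEK293 cells stably transfected with mouse PTG (hygromycin-selected mixed clones)”, “grown in DMEM/10% FBS” for “grown”, “2-fold.” for “10-fold.”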
# yGsy2p [3] = target: T3, yGsy2p (Saccharomyces cerevisiae, UniProt P27472); test: 14C-glucose incorporation assay, yGsy2p inhibition; format: biochemical; conditions: co-variation of UDPG and inhibitor
# T3 sequence (P27472 1-705): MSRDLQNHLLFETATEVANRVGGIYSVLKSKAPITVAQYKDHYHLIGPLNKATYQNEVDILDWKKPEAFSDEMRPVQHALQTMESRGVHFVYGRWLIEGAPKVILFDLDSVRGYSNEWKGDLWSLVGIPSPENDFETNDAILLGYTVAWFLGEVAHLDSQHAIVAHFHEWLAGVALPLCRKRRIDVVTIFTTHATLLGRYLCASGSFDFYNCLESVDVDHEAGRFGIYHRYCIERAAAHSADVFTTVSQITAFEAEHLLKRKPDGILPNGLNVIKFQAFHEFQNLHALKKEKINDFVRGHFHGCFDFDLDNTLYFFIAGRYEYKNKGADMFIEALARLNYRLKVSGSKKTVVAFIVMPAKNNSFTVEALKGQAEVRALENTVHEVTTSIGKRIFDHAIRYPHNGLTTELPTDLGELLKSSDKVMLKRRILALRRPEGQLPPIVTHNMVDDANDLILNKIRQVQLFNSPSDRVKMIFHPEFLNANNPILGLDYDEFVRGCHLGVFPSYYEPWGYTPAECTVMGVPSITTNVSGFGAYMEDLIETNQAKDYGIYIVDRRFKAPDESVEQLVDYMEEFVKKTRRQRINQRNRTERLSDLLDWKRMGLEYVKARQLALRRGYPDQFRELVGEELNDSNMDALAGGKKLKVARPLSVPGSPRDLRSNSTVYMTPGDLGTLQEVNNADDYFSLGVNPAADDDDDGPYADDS
# hGYS1Δ634S8,11N = target: T4, hGYS1Δ634S8,11N (Homo sapiens, UniProt P13807, S11N/S8N); test: 14C-glucose incorporation assay, hGYS1Δ634S8,11N inhibition; format: biochemical; conditions: read-out: inhibition of truncated hGYS1 (hGYS1Δ634S8,11N)
# T4 sequence (P13807 1-634 S8N/S11N limits assumed): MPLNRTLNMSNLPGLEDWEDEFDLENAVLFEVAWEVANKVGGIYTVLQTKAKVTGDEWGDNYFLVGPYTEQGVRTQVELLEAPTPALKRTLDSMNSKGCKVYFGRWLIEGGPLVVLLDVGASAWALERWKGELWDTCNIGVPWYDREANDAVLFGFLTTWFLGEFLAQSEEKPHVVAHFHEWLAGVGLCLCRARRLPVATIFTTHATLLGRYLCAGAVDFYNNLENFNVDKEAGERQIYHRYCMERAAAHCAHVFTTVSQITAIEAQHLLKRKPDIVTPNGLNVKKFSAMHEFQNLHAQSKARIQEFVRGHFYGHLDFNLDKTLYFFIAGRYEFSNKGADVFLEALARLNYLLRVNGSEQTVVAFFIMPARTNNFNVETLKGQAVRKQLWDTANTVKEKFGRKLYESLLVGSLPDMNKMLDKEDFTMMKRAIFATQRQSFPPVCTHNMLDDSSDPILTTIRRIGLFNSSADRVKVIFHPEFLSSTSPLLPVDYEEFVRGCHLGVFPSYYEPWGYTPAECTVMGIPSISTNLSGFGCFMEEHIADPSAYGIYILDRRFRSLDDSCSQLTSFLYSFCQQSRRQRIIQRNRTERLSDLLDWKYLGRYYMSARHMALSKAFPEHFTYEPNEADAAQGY
# yGsy2p [4] = target: T3, yGsy2p; test: Fluorescence polarization saturation binding of tracer to yGsy2p
# How it was run: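 Yeast Gsy2p titrated from 0 to 50 µM against 20 nM final fluorescein-labelled glucosamine-6-phosphate tracer in 15 mM Tris-HCl pH 7.8, 15 mM NaCl. Incubated 10 min at 25°C, then polarization read (ex 485/em 535 nm, mP). Saturation curve fitted to a hyperbolic equation for Kd. Triplicate.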
# wild-type hGYS1 = target: T5, wild-type hGYS1 (Homo sapiens, UniProt P13807); test: 14C-glucose incorporation assay, wild-type hGYS1 inhibition; format: biochemical; conditions: for improvement in potency toward hGYS1 relative to H23: ratio of IC50 values versus H23
# T5 sequence (P13807 1-737): T1 sequence (P13807 1-737)
# yGsy2p Y513L mutant = yGsy2p Y513L mutant (Saccharomyces cerevisiae, UniProt P27472, Y513L); test: Inhibition of yGsy2p active-site mutant Y513L; format: biochemical; conditions: saturating G6P (7.2 mM)
# yGsy2p [5] = target: T3, yGsy2p; test: Activation of yGsy2p by G6P, 14C-glucose incorporation assay; format: biochemical
# How it was run: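 His-tagged yeast Gsy2p was expressed in E. coli BL21(DE3) and purified by Ni-NTA then Q-Sepharose. Radiochemical 14C-glucose incorporation assay run at varied G6P. % activation was fitted to a hyperbolic binding equation to give AC50. Done in triplicate.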
# hGYS1 [6] = target: T6, hGYS1 (Homo sapiens, UniProt P13807); test: Fluorescence polarization displacement of tracer from hGYS1; format: binding; conditions: FP assay with hGYS1
# T6 sequence (P13807 1-737): T1 sequence (P13807 1-737)
# hGYS1 [7] = target: T6, hGYS1; test: Activation of hGYS1 by G6P or GlcN6P, 14C-glucose incorporation assay; format: biochemical
# How it was run: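 Full-length human GYS1 was expressed in insect cells. Radiochemical 14C-glucose incorporation assay run at varied G6P or GlcN6P. % activation was plotted against activator concentration and fitted to a hyperbolic binding equation to give AC50. Done in triplicate.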
# yGsy2p [8] = target: T3, yGsy2p; test: Fluorescence polarization competitive displacement of tracer from yGsy2p; format: binding
# How it was run: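 Fluorescein-labelled glucosamine-6-phosphate tracer at 20 nM final with 4.2 µM yeast Gsy2p in 15 mM Tris-HCl pH 7.8, 15 mM NaCl. Unlabelled G6P titrated from 0.68 µM to 40 mM. Incubated 10 min at 25°C, then polarization read (ex 485/em 535 nm, mP). EC50 of the displacement fit taken as Kd. Triplicate.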
# Sequence of yGsy2p Y513L mutant (P27472 whole entry Y513L): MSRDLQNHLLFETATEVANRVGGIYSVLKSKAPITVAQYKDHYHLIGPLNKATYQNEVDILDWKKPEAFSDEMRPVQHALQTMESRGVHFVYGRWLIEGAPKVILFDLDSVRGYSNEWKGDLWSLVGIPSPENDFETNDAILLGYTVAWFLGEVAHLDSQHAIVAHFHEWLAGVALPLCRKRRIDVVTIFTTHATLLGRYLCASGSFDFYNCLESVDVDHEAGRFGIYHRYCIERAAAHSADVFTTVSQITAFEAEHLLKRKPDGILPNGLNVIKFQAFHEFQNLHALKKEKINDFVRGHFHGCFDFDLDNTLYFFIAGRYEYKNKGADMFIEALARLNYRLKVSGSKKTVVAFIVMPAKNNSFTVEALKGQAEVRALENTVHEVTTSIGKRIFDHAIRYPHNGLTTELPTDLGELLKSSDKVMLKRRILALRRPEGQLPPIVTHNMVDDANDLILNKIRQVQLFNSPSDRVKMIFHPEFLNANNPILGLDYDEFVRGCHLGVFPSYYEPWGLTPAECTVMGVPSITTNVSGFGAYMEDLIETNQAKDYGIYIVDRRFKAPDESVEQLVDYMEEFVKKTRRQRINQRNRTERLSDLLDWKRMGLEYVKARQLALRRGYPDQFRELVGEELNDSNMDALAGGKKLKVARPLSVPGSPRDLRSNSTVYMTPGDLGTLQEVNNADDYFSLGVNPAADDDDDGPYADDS
structure (smiles),measurement,setting,value
"COc1cc(-c2c(-c3ccccc3)ncn2CCC2CCCN2C)ccc1O (racemic) [Compound H23, (rac)-2-methoxy-4-(1-(2-(1-methylpyrrolidin-2-yl)ethyl)-4-phenyl-1H-imidazol-5-yl)phenol]",reduction of synthase activity in HEK293-PTG cell lysate,[1],did not significantly inhibit
same,reduction of synthase activity in Rat-1 cell lysate,[2],did not significantly inhibit
same,mode of inhibition of yGsy2p with respect to varied UDPG,yGsy2p [3],competitive
same,inhibition at 100 µM,"hGYS1Δ634S8,11N",> 20%
O=C(CSCCC(=O)N[C@@H]1[C@@H](O)[C@H](O)[C@@H](COP(=O)(O)O)O[C@H]1O)Nc1ccc(-c2c3ccc(=O)cc-3oc3cc(O)ccc23)c(C(=O)O)c1 [GlcN6P-fluorescein-5-Ex],Kd,yGsy2p [4],7.6 ± 0.7 µM
O=C(O)CCc1ccc(-c2ccccc2)n1-c1ccc(O)cc1 [Compound 7],improvement in potency toward hGYS1 relative to H23,wild-type hGYS1,2 fold
same,reduction of synthase activity in HEK293-PTG cell lysate,[1],did not significantly inhibit
same,reduction of synthase activity in Rat-1 cell lysate,[2],did not significantly inhibit
"Oc1ccc(-c2c(-c3ccc(O)c(O)c3O)n[nH]c2C(F)(F)F)cc1 [Compound 23, 4-(4-(4-hydroxyphenyl)-3-(trifluoromethyl)-1H-pyrazol-5-yl)pyrogallol]",improvement in potency toward hGYS1 relative to H23,wild-type hGYS1,more than 300 fold
same,mode of inhibition for wild-type hGYS1,wild-type hGYS1; versus UDPG,competitive
same,inhibition of Y513L mutant compared with wild-type yGsy2p,yGsy2p Y513L mutant,compromised; also recorded: decreased potency
"O=c1ccn([C@@H]2O[C@H](COP(=O)(O)OP(=O)(O)O)[C@@H](O)[C@H]2O)c(=O)[nH]1 [UDP, reference compound]",mode of inhibition of yGsy2p with respect to varied UDPG,yGsy2p [3],competitive
Cc1[nH]nc(-c2ccc(O)c(O)c2O)c1-c1ccc(Cl)cc1 [Compound 11],improvement in potency toward hGYS1 relative to H23,wild-type hGYS1,16 fold
"O=C[C@H](O)[C@@H](O)[C@H](O)[C@H](O)COP(=O)(O)O [Compound G6P, glucose-6-phosphate]",AC50,yGsy2p [5],98.1 ± 3.1 µM
same,displacement of GlcN6P-coupled fluorophore or fluorophore alone from hGYS1,hGYS1 [6],unable to displace
same,AC50,hGYS1 [7],1600 ± 100 µM
same,Kd,yGsy2p [8],70.9 ± 3.6 µM
"N[C@H]1C(O)O[C@H](COP(=O)(O)O)[C@@H](O)[C@@H]1O (stereo partly drawn) [GlcN6P, glucosamine-6-phosphate]",AC50,hGYS1 [7],5900 ± 100 µM
